Results taken from ChEMBL document CHEMBL3286189, “Discovery and SAR studies of a novel class of cytotoxic 1,4-disubstituted piperidines via Ugi reaction” (Eur J Med Chem, 2014).

Assays:
[1] = system: Huh-7; assay: Cytostatic activity against human HuH7 cells assessed as inhibition of cell proliferation after 96 hrs by coulter counting analysis; type: functional, cell-based; settings: Huh-7, 96 h
Method in brief: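 Anti-proliferative testing extended to human kidney Caki-1 and human liver Huh-7 tumour cells. The value reported is the IC50, the concentration that inhibits tumour cell growth by 50%.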

[2] = system: HCT-116; assay: Anticancer activity against human HCT116 cells; type: functional
Method in brief: (§1)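 Values come from the NCI 60-cell-line human tumour panel, run on a single analog. Cytostatic and cytotoxic responses were read for each cell line across graded molar concentrations of that compound.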

[3] = system: CCRF-CEM; assay: Cytostatic activity against human CEM cells assessed as inhibition of cell proliferation after 72 hrs by coulter counting analysis; type: functional, cell-based; settings: Homo sapiens, CCRF-CEM, 72 h
Method in brief: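 Anti-proliferative screen in murine leukemia L1210, human T-lymphocyte CEM and human cervix carcinoma HeLa cultures. The value reported is the IC50, the concentration that inhibits cell proliferation by 50%.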

[4] = Anticancer activity against human HCT15 cells; type: functional; method in brief: as §1
[5] = system: HL-60; assay: Anticancer activity against human HL60 (TB) cells; type: functional
Method in brief: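 Run within the broad NCI-60 human tumour cell line panel screen of the National Cancer Institute.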

[6] = system: M14; assay: Anticancer activity against human M14 cells; type: functional; method in brief: as §1
[7] = system: U-251; assay: Anticancer activity against human U251 cells; type: functional; method in brief: as §1
[8] = Anticancer activity against human Hs 578T cells; type: functional; method in brief: as §1
[9] = system: SK-MEL-5; assay: Anticancer activity against human SK-MEL-5 cells; type: functional; method in brief: as §1
[10] = system: HT-29; assay: Anticancer activity against human HT-29 cells; type: functional; method in brief: as §1
[11] = system: IGROV-1; assay: Anticancer activity against human IGROV1 cells; type: functional; method in brief: as §1
[12] = Anticancer activity against human MOLT4 cells; type: functional; method in brief: as §1
[13] = system: Malme-3M; assay: Anticancer activity against human MALME-3M cells; type: functional; method in brief: as §1
[14] = system: SNB-75; assay: Anticancer activity against human SNB75 cells; type: functional; method in brief: as §1
[15] = system: NCI-H322M; assay: Anticancer activity against human NCI-H322M cells; type: functional; method in brief: as §1
[16] = system: NCI/ADR-RES; assay: Anticancer activity against human NCI/ADR-RES cells; type: functional; method in brief: as §1
[17] = system: NCI-H226; assay: Anticancer activity against human NCI-H226 cells; type: functional; method in brief: as §1
[18] = system: HOP-62; assay: Anticancer activity against human HOP62 cells; type: functional; method in brief: as §1
[19] = Anticancer activity against human UACC62 cells; type: functional
Method in brief: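 Assayed in the NCI Cancer-60 human tumour cell line panel, with activity read across several log-step concentrations.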

[20] = read-out: pLC50 (the source's name) (converted)

## CC(C)(C)OC(=O)N[C@@H](Cc1ccccc1)C(=O)N(Cc1ccccc1)C1(C(=O)NCc2ccccc2)CCN(Cc2ccccc2)CC1
[1]
  IC50: 6.4 µM
[2]
  GI50: 2.4 µM
[2]; [20]
  CC50: > 100 µM
[2]; read-out: pTGI (converted)
  TGI: 10 µM
[3]
  IC50: 4.4 µM
[4]; HCT-15
  GI50: 3.16 µM
[4]; HCT-15, read-out: pLC50 (the source's name) (converted)
  CC50: > 100 µM
[4]; HCT-15, read-out: pTGI
  TGI: > 100 µM
[5]
  GI50: 2.51 µM
[5]; [20]
  CC50: > 100 µM
[5]; read-out: pTGI (converted)
  TGI: 6.17 µM
[6]
  GI50: 2.63 µM
[6]; [20]
  CC50: > 100 µM
[6]; read-out: pTGI (converted)
  TGI: 44.7 µM
[7]
  GI50: 3.16 µM
[7]; [20]
  CC50: > 100 µM
[7]; read-out: pTGI
  TGI: > 100 µM
[8]
  GI50: 4.27 µM
[8]; [20]
  CC50: > 100 µM
[8]; read-out: pTGI
  TGI: > 100 µM
[9]
  GI50: 1.74 µM
[9]; [20]
  CC50: 6.31 µM
[9]; read-out: pTGI (converted)
  TGI: 3.31 µM
[10]
  GI50: 2.14 µM
[10]; [20]
  CC50: 57.5 µM
[10]; read-out: pTGI (converted)
  TGI: 6.76 µM
[11]
  GI50: 5.75 µM
[11]; [20]
  CC50: > 100 µM
[11]; read-out: pTGI
  TGI: > 100 µM
[12]; MOLT-4
  GI50: 1.82 µM
[12]; MOLT-4, read-out: pLC50 (the source's name) (converted)
  CC50: > 100 µM
[12]; MOLT-4, read-out: pTGI (converted)
  TGI: 6.31 µM
[13]
  GI50: 3.02 µM
[13]; [20]
  CC50: > 100 µM
[13]; read-out: pTGI (converted)
  TGI: 10 µM
[14]
  GI50: 2.95 µM
[14]; [20]
  CC50: > 100 µM
[14]; read-out: pTGI
  TGI: > 100 µM
[15]
  GI50: 9.33 µM
[15]; [20]
  CC50: > 100 µM
[15]; read-out: pTGI
  TGI: > 100 µM
[16]
  GI50: 2.88 µM
[16]; [20]
  CC50: > 100 µM
[16]; read-out: pTGI (converted)
  TGI: 46.8 µM
[17]
  GI50: 3.24 µM
[17]; [20]
  CC50: > 100 µM
[17]; read-out: pTGI
  TGI: > 100 µM
[18]
  GI50: 3.89 µM
[18]; [20]
  CC50: > 100 µM
[18]; read-out: pTGI
  TGI: > 100 µM
[19]; UACC-62
  GI50: 2.51 µM
[19]; UACC-62, read-out: pLC50 (the source's name) (converted)
  CC50: > 100 µM
[19]; UACC-62, read-out: pTGI (converted)
  TGI: 7.94 µM
